Results from different studies.
Protocols differ between the studies behind these lines.
Target: Tyrosine-protein kinase ABL2 (ABL2, Homo sapiens, UniProt P42684)

| Structure (SMILES) | test | conditions | remaining binding [%] |
| --- | --- | --- | --- |
| N#Cc1ccc(Nc2ccc3[nH]c(=O)[nH]c3c2)c(Cl)c1 | cell-free assay, competition with immobilised ligand | 1 µM | 93 |
| CNC(=O)c1cc(Oc2ccc(NC(=O)Nc3ccc(Cl)c(C(F)(F)F)c3)cc2)ccn1 | cell-free assay, competition with immobilised ligand | 10 µM | 33 |
| C[C@@H](c1ccc(-n2cnc3c(N)ncnc32)cc1)N1CCc2nn(C)c(Cc3ccccc3)c2C1=O | binding, competition with immobilised ligand | 0.1 µM | 76 |
| CC1CCCN1c1nccc(-c2cnn3ncccc23)n1 (stereo not drawn) | binding | 1 µM | 100 |
| CCN(CC)CCNC(=O)c1c(C)[nH]c(/C=C2\C(=O)Nc3ccc(F)cc32)c1C | cell-free assay, competition with immobilised ligand | 0.1 µM | 92 |
| C[C@@H](c1cccc(C#N)c1)n1cc(Cl)cc(C(N)=O)c1=N | cell-free assay, competition with immobilised ligand | 1 µM | 84 |
| c1cncc(-c2cccc(Nc3nccc(NC4CCCCC4)n3)c2)c1 | binding, competition with immobilised ligand | 10 µM | 56 |
| CN1CC[C@H](c2c(O)cc(O)c3c(=O)cc(-c4ccccc4Cl)oc23)[C@H](O)C1 | cell-free assay, competition with immobilised ligand | 10 µM | 80 |
| O=C(c1ccc(Nc2ncc(Cl)c(-c3ccc(Cl)s3)n2)cc1)N1CCC(N2CCCC2)CC1 | binding, competition with immobilised ligand | 1 µM | 56 |
| c1cnn2ncc(-c3ccnc(N4CCC45COC5)n3)c2c1 | binding | 1 µM | 87 |
| CS(=O)(=O)CCNCc1ccc(-c2ccc3ncnc(Nc4ccc(OCc5cccc(F)c5)c(Cl)c4)c3c2)o1 | cell-free assay, competition with immobilised ligand | 0.1 µM | 99 |
| COCCOc1nc(-c2ccc(Cl)nc2)nc2c1CN(C(=O)c1ncn3ccccc13)CC2 | cell-free assay, competition with immobilised ligand | 0.1 µM | 100 |
| CCN1CCN(Cc2ccc(C(=O)Nc3ccc(C)c(Oc4ccc5c(c4)CC(=O)N5)c3)cc2C(F)(F)F)CC1 | binding, competition with immobilised ligand | 1 µM | 20 |
| CS(=O)(=O)N1CCCC(NC(=O)[C@H](CCC2CCCCC2)NC(=O)c2ccc(CNC(=O)c3cnc4ccccn34)cc2)C1 (stereo partly drawn) | cell-free assay, competition with immobilised ligand | 0.1 µM | 56 |
| COc1cc2ncnc(Nc3ccc(F)c(Cl)c3)c2cc1OCCCN1CCOCC1 | cell-free assay, competition with immobilised ligand | 0.1 µM | 100 |
| C[C@H]1CCN(c2nccc(-c3cnn4ncccc34)n2)C1 | binding | 1 µM | 78 |
| CO[C@@H](C)c1c(Nc2ccc([C@H](N(C)C(=O)C3CCS(=O)(=O)CC3)C(F)(F)F)cc2)cnc2cc(Cl)nn12 | cell-free assay, competition with immobilised ligand | 1 µM | 85 |
| COc1cnc(Nc2cccc(S(N)(=O)=O)c2)nc1N1CCN(c2ccccc2)CC1 | binding, competition with immobilised ligand | 1 µM | 98 |
| CN(C)c1ncc(F)c(-c2cnn3ncccc23)n1 | binding | 1 µM | 100 |
| O=C(NCCCN1CCOCC1)c1ccc(Nc2nccc(-c3cc4ccccc4s3)n2)cc1 | binding, competition with immobilised ligand | 1 µM | 85 |
| O=C(NCCCC1CCCCC1)c1ccc(CNC(=O)c2cnn(-c3ccccc3)c2C(F)(F)F)cc1 | cell-free assay, competition with immobilised ligand | 0.1 µM | 87 |
